# Results from ChEMBL document CHEMBL1130178, “Synthesis and evaluation of novel fluorinated methotrexate derivatives for application to rheumatoid arthritis treatment” (J Med Chem, 1997).
# Assays:
# [1] = Safety index = Ratio of lethal dose / suppressive dose value; format: toxicity; settings: for selectivity ratio: read-out: Safety index
# Procedure, shortened: (§1)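 Female BDF1 mice (6 weeks old) were immunized iv with 1 × 10^8 SRBC, then given the test compound's sodium salt in water per os on days 1–3. Serum was taken on day 7 and serially two-fold diluted in PBS with 5 × 10^-5 M 2-mercaptoethanol. 1% SRBC was added, plates were held 14 h at 25 °C, and hemagglutination titer was read visually. Lethal dose is the dose (mg/kg) at which one mouse died; index = lethal dose / dose giving 75% suppression.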
# [2] = Lethal dose in rats.; format: toxicity; settings: rat, in vivo
# [3] = Inhibitory activity against LPS-stimulated B cell proliferation.; format: functional, cell-based, Mus musculus
# Procedure, shortened: (§2)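 Mouse spleen cells stimulated with mitogen, concanavalin A for T cells or lipopolysaccharide for B cells; inhibition of proliferative response measured, IC50 in ng/mL.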
# [4] = Compound dose causing lethality in mice; format: toxicity; settings: mouse, in vivo; procedure, shortened: as §1
# EL4 = test: Inhibitory growth of EL4 thymoma cell line from C57BL/6 mice; format: functional, cell-based; settings: Mus musculus
# Procedure, shortened: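 EL4 thymoma cells (C57BL/6 origin), 4 × 10^4 per well, exposed to compound in DMSO at final 0–50 μg/mL for 1 day at 37 °C, 5% CO2, humidified air; proliferation then measured.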
# Rattus norvegicus = organism: Rattus norvegicus; test: Effect on RA model was examined using adjuvant arthritis in rats.; format: functional
# Procedure, shortened: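 Female Lewis rats (7 weeks, 140–160 g) sensitized by s.c. injection into left hind paw of liquid paraffin containing 0.5 mg Mycobacterium butyricum. 0.6% suspension in arabic gum given orally 5 days/week from day 1 (12 doses). Uninjected paw volume measured by plethysmometer until day 17; ED50 from inhibition versus vehicle control.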
# [5] = Ratio of LD50 / ED50 value against adjuvant arthritis in rats.; format: functional
# Procedure, shortened: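 Female Lewis rats (7 weeks, 140–160 g) sensitized by subcutaneous injection into left hind paw of 0.05 mL liquid paraffin containing 0.5 mg Mycobacterium butyricum. Compound given orally as 0.6% suspension in arabic gum, five days a week from day 1 (12 days total). Uninjected paw volume measured by plethysmometer until day 17; inhibition versus vehicle control gives ED50; index is LD50/ED50.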
# Mus musculus [6] = organism: Mus musculus; test: Compound dose suppressing antibody production by 75% in mice; format: functional
# Procedure, shortened: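 Female BDF1 mice (6 weeks old) immunized i.v. with 1 × 10^8 SRBC; sodium salt dissolved in water given orally days 1–3. Serum taken day 7; two-fold serial dilutions in PBS with 5 × 10^-5 M 2-mercaptoethanol mixed with 1% SRBC, 14 h at 25 °C; hemagglutination titer read visually. Dose giving 75% suppression, mg/kg.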
# T-cell [7] = test: Inhibitory activity against Con A-stimulated Tcell proliferation.; format: functional, cell-based, Mus musculus; procedure, shortened: as §2
# Mus musculus [8] = test: secondary antibody response in mice at 1.25 mg/kg; format: functional
# Procedure, shortened: (§3)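 Female BDF1 mice (6 weeks old) immunized i.v. with 1 × 10^5 SRBC on days 0, 7 and 14; sodium salt in water given orally 5 days/week from day 0 (15 doses). Serum taken day 20; hemagglutination titer by serial two-fold dilution with 1% SRBC, 14 h at 25 °C, read visually; mean log2 titer ± SD.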
# T-cell [9] = test: Inhibitory activity against Con A-stimulated T cell proliferation.; format: functional, cell-based; settings: Mus musculus; procedure, shortened: as §2
# Mus musculus [10] = test: secondary antibody response in mice at 2.5 mg/kg; format: functional; procedure, shortened: as §3
# Mus musculus [11] = test: secondary antibody response in mice at 0.625 mg/kg; format: functional; procedure, shortened: as §3
# [12] = Rattus norvegicus, read-out: ED50
# [13] = Mus musculus, T-cell, read-out: IC50
SMILES,selectivity ratio [1],LD50 ([2]; read-out: LD50) [mg/kg],IC50 [3] [ng/mL],Lethal dose [4] [mg/kg],IC50 (EL4) [µM],ED50 (Rattus norvegicus; [12]) [mg/kg],Ratio [5],Suppressive dose (Mus musculus [6]) [mg/kg],IC50 (T-cell [7]; [13]) [ng/mL],IC50 (T-cell [7]; t-cell) [ng/mL],Safety index [1],also measured
Nc1nc(N)c2nc(CNc3ccc(C(=O)N[C@@H](CC(F)C(=O)O)C(=O)O)cc3Br)cnc2n1 (stereo partly drawn),> 80,20,8.2,> 200,> 100,0.43,46.5,5,2.1,–,–,–
CN(Cc1cnc2nc(N)nc(N)c2n1)c1ccc(C(=O)N[C@@H](CCC(=O)O)C(=O)O)cc1 [METHOTREXATE],64,0.82,12.5,40,1.57,0.058,–,0.625,–,–,–,Log2 (Mus musculus [8]): 4.2; IC50 (T-cell [9]): 6.1 ng/mL; Safety index [5]: 14.1; Log2 (Mus musculus [10]): 4; Log2 (Mus musculus [11]): 5.4
Nc1nc(N)c2nc(CNc3ccc(C(=O)N[C@@H](CC(F)C(=O)O)C(=O)O)cc3C(F)(F)F)cnc2n1 (stereo in doubt; 2ve),–,–,14.3,–,–,–,–,–,–,8,–,–
CCCc1cc(C(=O)N[C@@H](CC(F)C(=O)O)C(=O)O)ccc1NCc1cnc2nc(N)nc(N)c2n1 (stereo in doubt; form 1),–,–,22.2,200,> 100,–,–,10,5.3,–,40,–
Cc1cc(C(=O)N[C@@H](CC(F)C(=O)O)C(=O)O)ccc1NCc1cnc2nc(N)nc(N)c2n1 (stereo in doubt; form 1),40,–,9.9,12.5,> 100,–,–,0.31,7.8,–,–,–
Cc1cc(C(=O)N[C@@H](CC(F)C(=O)O)C(=O)O)sc1N(C)Cc1cnc2nc(N)nc(N)c2n1 (stereo in doubt; form 1),–,–,14.9,> 180,> 100,–,–,10,–,11.5,> 18,–
Nc1nc(N)c2nc(CNc3ccc(C(=O)N[C@@H](CC(F)C(=O)O)C(=O)O)cc3Cl)cnc2n1 (stereo partly drawn),100,–,11.8,80,> 100,–,–,0.8,4.3,–,–,–
CN(Cc1cnc2nc(N)nc(N)c2n1)c1ccc(C(=O)N[C@@H](CC(F)C(=O)O)C(=O)O)cc1 (stereo in doubt; 2ie),12,–,21,600,–,–,–,50,–,25.9,–,–
Cc1cc(C(=O)N[C@@H](CC(F)C(=O)O)C(=O)O)ccc1NCc1cnc2nc(N)nc(N)c2n1 (stereo in doubt; form 2),–,–,16.5,100,–,–,–,1.25,–,10.7,80,–
Nc1nc(N)c2nc(CNc3ccc(C(=O)N[C@@H](CC(F)C(=O)O)C(=O)O)cc3F)cnc2n1 (stereo partly drawn),160,29,22.7,200,> 100,0.62,46.8,1.25,9.4,–,–,Log2 (Mus musculus [8]): 6.8; Log2 (Mus musculus [10]): 5.2; Log2 (Mus musculus [11]): 6.2
CN(Cc1cnc2nc(N)nc(N)c2n1)c1ccc(C(=O)N[C@@H](CC(F)C(=O)O)C(=O)O)cc1 (stereo in doubt; 2it),–,–,61.5,–,> 100,–,–,>400,–,64.6,–,–
CCc1cc(C(=O)N[C@@H](CC(F)C(=O)O)C(=O)O)ccc1NCc1cnc2nc(N)nc(N)c2n1 (stereo in doubt; form 1),160,20,9.7,100,> 100,0.8,25,1.25,3.8,–,–,Log2 (Mus musculus [8]; 1.25 mg/kg): 3.8; Log2 (Mus musculus [10]; 2.5 mg/kg): 3.2; Log2 (Mus musculus [11]; 0.625 mg/kg): 4.8
Nc1nc(N)c2nc(CNc3ccc(C(=O)N[C@@H](CC(F)C(=O)O)C(=O)O)cc3C(F)(F)F)cnc2n1 (stereo in doubt; 2vt),–,–,19.5,–,> 100,–,–,5,–,16.8,–,–
Cc1cc(C(=O)N[C@@H](CC(F)C(=O)O)C(=O)O)sc1N(C)Cc1cnc2nc(N)nc(N)c2n1 (stereo in doubt; form 2),–,46,5.1,150,–,0.8,57.5,5,–,3.8,60,–
CCc1cc(C(=O)N[C@@H](CC(F)C(=O)O)C(=O)O)ccc1NCc1cnc2nc(N)nc(N)c2n1 (stereo in doubt; form 2),–,–,9.2,150,–,–,12.2,2.5,–,3.2,120,LD50 [2]: 10.9 mg/kg; Log2 (Mus musculus [8]; 1.25 mg/kg): 5.2; ED50 (Rattus norvegicus): 0.89 mg/kg; Log2 (Mus musculus [10]; 2.5 mg/kg): 4.6; Log2 (Mus musculus [11]; 0.625 mg/kg): 5.4
